Measurements published in ChEMBL document CHEMBL3044632, “Synthesis, crystal structure, and biological activity of 4-methyl-1,2,3-thiadiazole-containing 1,2,4-triazolo[3,4-b][1,3,4]thiadiazoles” (J Agric Food Chem, 2010).
In brackets after ≈: the same amount, converted by molar mass. Activity calls are given as the source filed them. The calls are words filed in the database; no cut-off is given here.

Assays:
[1] = tested on: Nicotiana tabacum; assay: Phytotoxicity against Nicotiana tabacum (tobacco) plant at 50 to 500 ug/mL; assay type: organism-based; details: in vivo
[2] = tested on: Tobacco mosaic virus; assay: Antiviral activity against Tobacco mosaic virus (TMV) infected leaves assessed as viral inhibition at 50 ug/mL at 25 degC for 72 hr; assay type: functional
Procedure, shortened: (§1)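 Systemic acquired resistance induction was assayed in a tobacco–TMV system. The antivirus inhibition ratio was calculated from the average number of viral lesions on inoculated leaves, relative to the corresponding control.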

[3] = tested on: Rhizoctonia solani; assay: Fungicide activity against Rhizoctonia solani Kuhn assessed as growth inhibition at 50 ug/mL at 24 to 26 degC measured after 2 days; assay type: functional; details: 48 h, read-out: GI
[4] = tested on: Puccinia triticina; assay: Fungicide activity against Puccinia triticina assessed as growth inhibition at 50 ug/mL at 24 to 26 degC measured after 2 days; assay type: functional; details: 48 h, read-out: GI
[5] = tested on: Thanatephorus cucumeris; assay: Fungicide activity against Thanatephorus cucumeris assessed as growth inhibition at 50 ug/mL at 24 to 26 degC measured after 2 days; assay type: functional; details: 48 h, read-out: GI
[6] = tested on: Botryosphaeria berengeriana; assay: Fungicide activity against Botryosphaeria berengeriana assessed as growth inhibition at 50 ug/mL at 24 to 26 degC measured after 2 days; assay type: functional; details: 48 h, read-out: GI
[7] = tested on: Phytophthora infestans; assay: Fungicide activity against Phytophthora infestans assessed as growth inhibition at 50 ug/mL at 24 to 26 degC measured after 2 days; assay type: functional; details: 48 h, read-out: GI
[8] = tested on: Fusarium oxysporum; assay: Fungicide activity against Fusarium oxysporum assessed as growth inhibition at 50 ug/mL at 24 to 26 degC measured after 2 days; assay type: functional; details: 48 h, read-out: GI
[9] = tested on: Colletotrichum lagenaria; assay: Fungicide activity against Colletotrichum lagenaria assessed as growth inhibition at 50 ug/mL at 24 to 26 degC measured after 2 days; assay type: functional; details: 48 h, read-out: GI
[10] = tested on: Cercospora beticola; assay: Fungicide activity against Cercospora beticola assessed as growth inhibition at 50 ug/mL at 24 to 26 degC measured after 2 days; assay type: functional; details: 48 h, read-out: GI
[11] = tested on: Mycosphaerella arachidis; assay: Fungicide activity against Mycosphaerella arachidis assessed as growth inhibition at 50 ug/mL at 24 to 26 degC measured after 2 days; assay type: functional; details: 48 h, read-out: GI
[12] = tested on: Alternaria solani; assay: Fungicide activity against Alternaria solani assessed as growth inhibition at 50 ug/mL at 24 to 26 degC measured after 2 days; assay type: functional; details: 48 h, read-out: GI
[13] = tested on: Nicotiana tabacum; assay: Induction of systemic acquired resistance in Nicotiana tabacum (tobacco) mosaic virus infected Nicotiana tabacum (tobacco) plant at 100 ug/mL at 25 degC for 72 hr; assay type: functional
Procedure, shortened: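 Tobacco–TMV system used to assess induced resistance. The antiviral inhibition ratio was calculated from the mean number of viral lesions on inoculated leaves, relative to the matching control.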

[14] = tested on: Tobacco mosaic virus; assay: Antiviral activity against Tobacco mosaic virus (TMV) infected leaves assessed as viral inhibition at 100 ug/mL at 25 degC for 72 hr; assay type: functional; procedure, shortened: as §1
[15] = tested on: Tobacco mosaic virus; assay: Antiviral activity against Tobacco mosaic virus (TMV) infected leaves assessed as viral inhibition at 500 ug/mL at 25 degC for 72 hr; assay type: functional; procedure, shortened: as §1
[16] = tested on: Rhizoctonia solani; assay: Fungicide activity against Rhizoctonia solani assessed as growth inhibition at 24 to 26 degC measured after 2 days; assay type: functional, organism-based; details: 48 h
[17] = tested on: Thanatephorus cucumeris; assay: Fungicide activity against Thanatephorus cucumeris assessed as growth inhibition at 24 to 26 degC measured after 2 days; assay type: functional, organism-based; details: 48 h
[18] = tested on: Phytophthora infestans; assay: Fungicide activity against Phytophthora infestans assessed as growth inhibition at 24 to 26 degC measured after 2 days; assay type: functional, organism-based; details: 48 h
[19] = tested on: Macrophoma; assay: Fungicide activity against Macrophoma kuwatsukai assessed as growth inhibition at 24 to 26 degC measured after 2 days; assay type: functional, organism-based; details: 48 h
[20] = tested on: Fusarium oxysporum f. sp. cucumerinum; assay: Fungicide activity against Fusarium oxysporum f. cucumerinum assessed as growth inhibition at 24 to 26 degC measured after 2 days; assay type: functional, organism-based; details: 48 h
[21] = tested on: Alternaria solani; assay: Fungicide activity against Alternaria solani assessed as growth inhibition at 24 to 26 degC measured after 2 days; assay type: functional, organism-based; details: 48 h

SMILES	Activity [1]	inhibition at 50 µg/mL [2] [%]	inhibition of growth at 50 µg/mL [3] [%]	inhibition of growth at 50 µg/mL [4] [%]	inhibition of growth at 50 µg/mL [5] [%]	inhibition of growth at 50 µg/mL [6] [%]	inhibition of growth at 50 µg/mL [7] [%]	inhibition of growth at 50 µg/mL [8] [%]	inhibition of growth at 50 µg/mL [9] [%]	inhibition of growth at 50 µg/mL [10] [%]	inhibition of growth at 50 µg/mL [11] [%]	inhibition of growth at 50 µg/mL [12] [%]	Activity [13]	inhibition at 100 µg/mL [14] [%]	inhibition at 500 µg/mL [15] [%]	further results
Cc1nnsc1C1=NNC2SC(c3ccc(OC(F)(F)F)cc3)=NN12 (configuration not stated)	Toxic	10.2	11.1	70	30.4	17.9	4.8	44.4	18.2	0	15.4	9.5				
Cc1ccc(NC(=O)c2snnc2C)cc1Cl [TIADINIL]													48.92%	36.6		
COc1ccc(C2=NN3C(c4snnc4C)=NNC3S2)cc1 (configuration not stated)	Toxic	17.9	11.1	10	46.4	7.7	4.8	44.4	18.2	0	7.7	0				
Cc1nnsc1C1=NNC2SC(c3cccc([N+](=O)[O-])c3)=NN12 (configuration not stated)	Toxic		11.1	10	25	12.8	54.8	47.2	0	0	7.7	9.5		44.4	44.4	
Cc1nnsc1C1=NNC2SC(C(Cl)(Cl)Cl)=NN12 (configuration not stated)	Toxic		83.3	78.9	84.8	83.9	70.7	75	64.7	71.4	63.6	66.7		33.3	27.8	EC50 [16]: 4.1 µg/mL (≈ 11.9 µM); EC50 [17]: 2.5 µg/mL (≈ 7.27 µM); EC50 [18]: 12.5 µg/mL (≈ 36.4 µM); EC50 [19]: 6.4 µg/mL (≈ 18.6 µM); EC50 [20]: 11.2 µg/mL (≈ 32.6 µM); EC50 [21]: 14.6 µg/mL (≈ 42.5 µM)
NC(=O)c1ncn([C@@H]2O[C@H](CO)[C@@H](O)[C@H]2O)n1 [RIBAVIRIN]		16.7											inactive	21.6	37.9	
